Assays:
[1] = Solubility of the compound in distilled water; type: physicochemical
[2] = target: T1, 5-hydroxytryptamine receptor 4 (Homo sapiens, UniProt Q13639); assay: Displacement of [3H]-GR113808 from human 5-HT4 receptor expressed in African green monkey COS7 cell membranes after 30 mins by liquid scintillation counting analysis; set-up: species or system COS-7
Procedure, shortened: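 Membranes from Cos-7 cells expressing human 5-HT4: cells washed in PBS, pelleted, then resuspended in ice-cold 50 mM HEPES pH 7.4 and spun at 40,000 g for 30 min at 4 °C. Nonspecific binding was set with 10 μM 5-HT. IC50 came from linear regression of the displacement curve.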

[3] = system: Rattus norvegicus; assay: Induction of gastric emptying rate in Sprague-Dawley rat at 5 mg/kg, iv administered prior to feeding measured after 30 mins; type: functional, Stomach
[4] = target: Voltage-gated inwardly rectifying potassium channel KCNH2 (Homo sapiens, UniProt Q12809); assay: Inhibition of human ERG channel by fluorescence polarization assay
Voltage-gated inwardly rectifying potassium channel KCNH2, sequence (Q12809 whole entry): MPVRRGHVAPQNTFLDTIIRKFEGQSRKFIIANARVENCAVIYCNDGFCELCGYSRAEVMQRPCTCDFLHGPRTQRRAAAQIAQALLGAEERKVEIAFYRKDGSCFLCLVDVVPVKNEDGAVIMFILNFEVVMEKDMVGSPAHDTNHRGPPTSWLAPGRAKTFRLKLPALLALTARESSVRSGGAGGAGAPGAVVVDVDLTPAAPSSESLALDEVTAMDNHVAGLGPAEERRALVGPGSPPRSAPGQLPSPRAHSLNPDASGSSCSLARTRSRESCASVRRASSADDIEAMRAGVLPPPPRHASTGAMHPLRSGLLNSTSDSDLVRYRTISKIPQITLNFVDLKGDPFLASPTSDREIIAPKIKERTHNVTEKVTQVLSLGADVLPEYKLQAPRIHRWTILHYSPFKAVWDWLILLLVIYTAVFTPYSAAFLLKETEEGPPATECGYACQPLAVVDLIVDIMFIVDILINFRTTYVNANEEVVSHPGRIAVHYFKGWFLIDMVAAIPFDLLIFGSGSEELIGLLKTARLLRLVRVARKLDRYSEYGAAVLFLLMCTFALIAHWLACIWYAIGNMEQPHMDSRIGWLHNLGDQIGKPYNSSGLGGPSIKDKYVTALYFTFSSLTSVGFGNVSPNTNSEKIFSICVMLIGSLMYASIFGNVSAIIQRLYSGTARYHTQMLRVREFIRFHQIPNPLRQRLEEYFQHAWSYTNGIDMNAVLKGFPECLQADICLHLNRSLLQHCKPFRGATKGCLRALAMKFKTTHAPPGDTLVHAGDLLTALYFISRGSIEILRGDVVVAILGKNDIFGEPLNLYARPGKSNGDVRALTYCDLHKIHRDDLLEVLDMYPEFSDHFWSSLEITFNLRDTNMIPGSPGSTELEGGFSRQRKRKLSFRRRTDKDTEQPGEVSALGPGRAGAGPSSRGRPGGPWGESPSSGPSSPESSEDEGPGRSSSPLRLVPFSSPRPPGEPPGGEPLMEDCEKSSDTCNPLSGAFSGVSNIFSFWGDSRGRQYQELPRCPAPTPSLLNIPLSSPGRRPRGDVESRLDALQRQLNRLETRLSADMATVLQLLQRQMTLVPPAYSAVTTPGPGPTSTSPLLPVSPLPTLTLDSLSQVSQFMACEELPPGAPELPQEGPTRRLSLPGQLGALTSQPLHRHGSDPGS

[5] = Tmax in rat at 5 mg/kg, po; type: ADME, organism-based; details: in vivo
[6] = system: Rattus norvegicus; assay: AUCinfinity in rat at 5 mg/kg, po; type: ADME, organism-based; set-up: dose 5 mg/kg, time infinity, route oral; details: in vivo
[7] = system: Rattus norvegicus; assay: Induction of gastric emptying rate in Sprague-Dawley rat at 0.1 mg/kg, po administered prior to feeding measured after 30 mins; type: functional, Stomach
Procedure, shortened: (§1)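 Male Sprague-Dawley rats (220–250 g) were fasted 18 h with free water. A 2 mL semisolid meal was gavaged 50 min after drug, and rats were killed 30 min later. Stomach plus contents were weighed. Gastric emptying (%) = [1 − test stomach weight/0-time control stomach weight] × 100.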

[8] = system: Rattus norvegicus; assay: Induction of gastric emptying rate in Sprague-Dawley rat at 0.5 mg/kg, po administered prior to feeding measured after 30 mins; type: functional, Stomach; procedure, shortened: as §1
[9] = Cmax in rat at 5 mg/kg, po; type: ADME, organism-based; set-up: dose 5 mg/kg, route oral; details: in vivo
[10] = target: 5-hydroxytryptamine receptor 4 (Rattus norvegicus, UniProt Q62758); assay: Agonist activity at 5-HT4 receptor in rat esophageal thoracic muscularis mucosae assessed as carbachol-induced contraction
5-hydroxytryptamine receptor 4 (Rattus norvegicus, UniProt Q62758), sequence (Q62758 whole entry): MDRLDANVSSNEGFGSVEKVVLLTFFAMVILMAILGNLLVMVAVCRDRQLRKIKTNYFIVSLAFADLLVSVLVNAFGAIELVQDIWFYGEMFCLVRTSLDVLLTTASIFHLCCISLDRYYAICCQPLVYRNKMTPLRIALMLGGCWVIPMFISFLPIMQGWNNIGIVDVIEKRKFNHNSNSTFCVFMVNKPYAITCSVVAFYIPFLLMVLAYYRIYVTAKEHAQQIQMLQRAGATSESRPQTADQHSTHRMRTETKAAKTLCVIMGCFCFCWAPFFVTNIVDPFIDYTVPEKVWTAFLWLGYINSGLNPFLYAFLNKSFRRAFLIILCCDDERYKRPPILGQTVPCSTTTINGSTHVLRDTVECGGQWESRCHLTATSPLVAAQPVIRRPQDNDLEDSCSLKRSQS
Procedure, shortened: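 The distal 1.2 cm of rat esophagus was equilibrated 60 min in Krebs–Henseleit, washed every 15 min, with isometric force recording. Tissue was precontracted with 3 μM carbachol, then given a cumulative relaxation curve to 5-HT. After a wash and 60 min recovery it was recontracted and a test-compound curve run. Potency is relative to 5-HT in the same preparation.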

[11] = system: Rattus norvegicus; assay: Induction of gastric emptying rate in Sprague-Dawley rat at 5 mg/kg, iv administered prior to feeding along with cisplatin injection measured after 40 mins; type: functional, Stomach
Procedure, shortened: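 Male Sprague-Dawley rats (220–250 g) were fasted 18 h with water available. A 2 mL semisolid meal was given 30 min after drug, together with cisplatin 5 mg/kg i.v. Gastric emptying was determined 40 min later from stomach weights versus 0-time controls: [1 − test/control] × 100.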

[12] = Half life in rat at 5 mg/kg, po; type: ADME, organism-based; details: in vivo
[13] = target: T1, 5-hydroxytryptamine receptor 4; details: 1 to 2 uM
[14] = target: 5-hydroxytryptamine receptor 2A (Homo sapiens) (UniProt P28223); details: 1 to 2 uM
5-hydroxytryptamine receptor 2A (Homo sapiens), sequence (P28223 whole entry): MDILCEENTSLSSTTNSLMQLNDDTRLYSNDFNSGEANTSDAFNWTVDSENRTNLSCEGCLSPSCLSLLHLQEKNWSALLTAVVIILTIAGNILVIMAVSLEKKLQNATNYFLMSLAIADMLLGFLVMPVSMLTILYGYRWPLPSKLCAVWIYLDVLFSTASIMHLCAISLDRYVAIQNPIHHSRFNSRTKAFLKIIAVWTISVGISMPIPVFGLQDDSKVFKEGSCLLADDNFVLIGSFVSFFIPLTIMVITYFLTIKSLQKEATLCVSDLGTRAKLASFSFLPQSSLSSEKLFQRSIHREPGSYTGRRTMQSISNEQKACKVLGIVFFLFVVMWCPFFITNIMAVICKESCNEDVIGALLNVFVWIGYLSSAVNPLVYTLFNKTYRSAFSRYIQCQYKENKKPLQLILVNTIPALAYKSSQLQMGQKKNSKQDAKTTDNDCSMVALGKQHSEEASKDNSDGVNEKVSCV

[15] = target: 5-hydroxytryptamine receptor 2B (Homo sapiens) (UniProt P41595); details: 1 to 2 uM
[16] = target: D(2) dopamine receptor (Homo sapiens) (UniProt P14416); details: 1 to 2 uM
D(2) dopamine receptor (Homo sapiens), sequence (P14416 whole entry): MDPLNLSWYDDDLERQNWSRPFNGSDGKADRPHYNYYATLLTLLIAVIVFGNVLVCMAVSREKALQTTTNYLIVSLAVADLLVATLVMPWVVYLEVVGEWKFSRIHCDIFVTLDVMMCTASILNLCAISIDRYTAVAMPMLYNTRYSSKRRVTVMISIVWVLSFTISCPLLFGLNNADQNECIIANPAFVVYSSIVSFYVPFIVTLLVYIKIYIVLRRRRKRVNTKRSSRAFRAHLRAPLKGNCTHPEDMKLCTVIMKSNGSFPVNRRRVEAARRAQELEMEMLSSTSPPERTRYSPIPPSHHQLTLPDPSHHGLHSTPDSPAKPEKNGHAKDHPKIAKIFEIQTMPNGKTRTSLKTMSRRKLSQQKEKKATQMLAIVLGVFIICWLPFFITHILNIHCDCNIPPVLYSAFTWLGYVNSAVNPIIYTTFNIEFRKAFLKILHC

[17] = target: Mu-type opioid receptor (Homo sapiens) (UniProt P35372); details: 1 to 2 uM
[18] = target: Substance-K receptor (Homo sapiens) (UniProt P21452); details: 1 to 2 uM
[19] = target: D(2) dopamine receptor (Homo sapiens) (UniProt P14416); details: 1 to 2 uM; remark: listed apart in the source
[20] = target: 5-hydroxytryptamine receptor 1A (Homo sapiens) (UniProt P08908); details: 1 to 2 uM
[21] = target: Adrenergic receptor alpha-2 (Homo sapiens) (UniProt P08913+P18825+P18089); details: 1 to 2 uM
[22] = target: Kappa-type opioid receptor (Homo sapiens) (UniProt P41145); details: 1 to 2 uM
[23] = target: Cholecystokinin receptor type A (Homo sapiens) (UniProt P32238); details: 1 to 2 uM
Cholecystokinin receptor type A (Homo sapiens), sequence (P32238 whole entry): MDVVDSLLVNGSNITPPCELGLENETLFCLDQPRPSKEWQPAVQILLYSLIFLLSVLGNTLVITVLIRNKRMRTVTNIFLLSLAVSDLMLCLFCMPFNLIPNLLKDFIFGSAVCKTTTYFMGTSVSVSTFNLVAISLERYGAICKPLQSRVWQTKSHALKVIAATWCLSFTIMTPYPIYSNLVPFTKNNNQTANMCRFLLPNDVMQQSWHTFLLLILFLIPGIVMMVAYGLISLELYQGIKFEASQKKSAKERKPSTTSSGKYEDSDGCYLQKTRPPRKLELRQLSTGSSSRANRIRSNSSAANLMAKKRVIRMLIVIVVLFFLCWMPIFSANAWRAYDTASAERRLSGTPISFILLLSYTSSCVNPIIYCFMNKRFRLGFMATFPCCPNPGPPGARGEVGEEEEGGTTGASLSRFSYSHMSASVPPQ

[24] = target: Adrenergic receptor alpha-1 (Homo sapiens) (UniProt P35348+P25100+P35368); details: 1 to 2 uM
[25] = target: Beta-1 adrenergic receptor (Homo sapiens) (UniProt P08588); details: 1 to 2 uM
[26] = target: Muscarinic acetylcholine receptor M2 (Homo sapiens) (UniProt P08172); details: 1 to 2 uM
[27] = target: Motilin receptor (Homo sapiens) (UniProt O43193); details: 1 to 2 uM
[28] = target: Muscarinic acetylcholine receptor M3 (Homo sapiens) (UniProt P20309); details: 1 to 2 uM
Muscarinic acetylcholine receptor M3 (Homo sapiens), sequence (P20309 whole entry, looked up): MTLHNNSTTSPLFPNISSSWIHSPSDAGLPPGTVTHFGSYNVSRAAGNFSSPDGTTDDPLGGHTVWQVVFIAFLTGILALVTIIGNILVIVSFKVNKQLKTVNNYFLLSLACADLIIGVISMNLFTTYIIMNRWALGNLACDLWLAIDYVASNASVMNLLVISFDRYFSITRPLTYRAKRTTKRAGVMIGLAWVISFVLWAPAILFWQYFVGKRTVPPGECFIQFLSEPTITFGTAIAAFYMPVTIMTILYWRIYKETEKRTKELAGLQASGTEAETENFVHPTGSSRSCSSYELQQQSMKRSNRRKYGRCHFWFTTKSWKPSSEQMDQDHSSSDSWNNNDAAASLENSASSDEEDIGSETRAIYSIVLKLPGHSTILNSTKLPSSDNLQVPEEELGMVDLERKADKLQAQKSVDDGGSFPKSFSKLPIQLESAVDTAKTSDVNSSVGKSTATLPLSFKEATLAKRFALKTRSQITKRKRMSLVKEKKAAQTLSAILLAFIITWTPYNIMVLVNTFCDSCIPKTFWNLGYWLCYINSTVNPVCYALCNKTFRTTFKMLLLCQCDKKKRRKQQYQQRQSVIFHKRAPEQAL

[29] = target: 5-hydroxytryptamine receptor 3A (Homo sapiens) (UniProt P46098); details: 1 to 2 uM
5-hydroxytryptamine receptor 3A (Homo sapiens), sequence (P46098 whole entry): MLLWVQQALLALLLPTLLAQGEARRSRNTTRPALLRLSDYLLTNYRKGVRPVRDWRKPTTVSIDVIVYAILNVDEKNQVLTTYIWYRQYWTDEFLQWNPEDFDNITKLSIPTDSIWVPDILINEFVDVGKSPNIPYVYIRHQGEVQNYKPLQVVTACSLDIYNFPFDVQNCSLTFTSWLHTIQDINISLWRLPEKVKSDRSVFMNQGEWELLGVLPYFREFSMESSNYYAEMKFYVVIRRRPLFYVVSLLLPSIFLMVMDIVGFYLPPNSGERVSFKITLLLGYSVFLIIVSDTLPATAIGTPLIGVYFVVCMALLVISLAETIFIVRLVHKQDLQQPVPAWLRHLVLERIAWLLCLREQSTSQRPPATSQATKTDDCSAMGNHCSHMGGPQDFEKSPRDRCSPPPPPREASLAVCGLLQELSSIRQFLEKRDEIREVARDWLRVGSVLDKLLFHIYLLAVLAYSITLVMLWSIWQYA

[30] = target: D(3) dopamine receptor (Homo sapiens) (UniProt P35462); details: 1 to 2 uM
[31] = target: 5-hydroxytryptamine receptor 1B (Homo sapiens) (UniProt P28222); details: 1 to 2 uM
[32] = target: Substance-P receptor (Homo sapiens) (UniProt P25103); details: 1 to 2 uM
[33] = target: Somatostatin receptor type 2 (Homo sapiens) (UniProt P30874); details: 1 to 2 uM
Somatostatin receptor type 2 (Homo sapiens), sequence (P30874 whole entry): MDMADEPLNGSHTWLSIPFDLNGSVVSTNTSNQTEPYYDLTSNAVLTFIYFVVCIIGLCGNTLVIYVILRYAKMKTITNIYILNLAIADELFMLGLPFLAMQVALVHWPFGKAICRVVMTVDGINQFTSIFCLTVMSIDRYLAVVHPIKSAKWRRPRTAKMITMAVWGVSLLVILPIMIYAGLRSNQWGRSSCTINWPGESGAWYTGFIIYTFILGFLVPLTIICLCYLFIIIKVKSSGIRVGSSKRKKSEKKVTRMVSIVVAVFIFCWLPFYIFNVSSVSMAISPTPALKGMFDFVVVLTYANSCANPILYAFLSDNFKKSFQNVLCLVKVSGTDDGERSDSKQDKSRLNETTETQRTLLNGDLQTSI

T1 sequence (Q13639 whole entry): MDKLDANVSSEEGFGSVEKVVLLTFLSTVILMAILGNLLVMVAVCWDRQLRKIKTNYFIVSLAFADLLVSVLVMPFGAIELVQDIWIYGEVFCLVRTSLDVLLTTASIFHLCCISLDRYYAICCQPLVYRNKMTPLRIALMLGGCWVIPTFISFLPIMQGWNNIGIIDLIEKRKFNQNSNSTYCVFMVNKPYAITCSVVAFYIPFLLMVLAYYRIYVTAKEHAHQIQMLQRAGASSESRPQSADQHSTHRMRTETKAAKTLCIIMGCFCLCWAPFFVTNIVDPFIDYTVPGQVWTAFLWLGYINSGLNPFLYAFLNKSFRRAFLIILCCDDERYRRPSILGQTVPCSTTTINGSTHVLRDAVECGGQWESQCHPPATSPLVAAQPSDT

For COc1cc(N)c(Cl)cc1C(=O)N[C@H]1CCN(CC2CCN(C(=O)C(C)C)CC2)C[C@H]1OC.CS(=O)(=O)O, the solubility [1] was > 10 mg/mL.
Molecule COc1cc(N)c(Cl)cc1C(=O)N[C@@H]1CCN(CC2CCN(C(=O)C(C)C)CC2)C[C@@H]1OC has an IC50 [2] of 68 nM and an Activity [3] of 61.7%.
In the case of COc1cc(N)c(Cl)cc1C(=O)N[C@H]1CCN(CC2CCN(C(=O)C(C)C)CC2)C[C@H]1OC.O=C(O)C(O)C(O)C(=O)O, the solubility [1] is reported as > 30 mg/mL.
Work on CCOC(=O)N1CCC(CN2CC[C@H](NC(=O)c3cc(Cl)c(N)cc3OC)[C@H](OC)C2)CC1 yielded an IC50 [2] of 377 nM and an Activity [3] of 55.9%.
In the case of COc1cc(N)c(Cl)cc1C(=O)N[C@H]1CCN(CCCn2ncnn2)C[C@H]1OC, the IC50 [2] is reported as 1120 nM and the IC50 [4] is reported as > 10000 nM.
In the case of Br.COc1cc(N)c(Cl)cc1C(=O)N[C@H]1CCN(CC2CCN(C(=O)C(C)C)CC2)C[C@H]1OC, the solubility [1] is reported as < 5 mg/mL.
In the case of COc1cc(N)c(Cl)cc1C(=O)N[C@H]1CCN(CC2CCN(C(=O)C(C)C)CC2)C[C@H]1OC.O=C(O)/C=C\C(=O)O, the solubility [1] is reported as > 10 mg/mL.
For COc1cc(N)c(Cl)cc1C(=O)N[C@H]1CCN(CC2CCN(C(=O)C(C)C)CC2)C[C@H]1OC.O=C(O)CC(O)(CC(=O)O)C(=O)O, the solubility [1] was > 30 mg/mL.
For COc1cc(N)c(Cl)cc1C(=O)N[C@H]1CCN(CC2CCN(C(=O)C(C)C)CC2)C[C@H]1OC.Cl, the solubility [1] was > 15 mg/mL.
With COc1cc(N)c(Cl)cc1C(=O)N[C@H]1CCN(CC2CCN(C(=O)C(C)C)CC2)C[C@H]1OC the IC50 [2] was > 10000 nM and the Activity [3] was 56.5%.
In the case of COc1cc(N)c(Cl)cc1C(=O)N[C@H]1CCN(CC2CCN(C(=O)C(C)C)CC2)C[C@H]1OC (racemic) [listing 1 of 2 here], the Tmax [5] is reported as 15 min, the AUC [6] is reported as 483 ng·h/mL and the IC50 [2] is reported as 134 nM. For the same molecule, the Activity [7] was 46.2%, the Activity [8] was 46.9% and the Cmax [9] was 572 ng/mL. For the same molecule, the Activity [3] was 59.1%, the EC50 [10] was 45.7 nM and the Activity [11] was 58.6%. It also gave a half-life [12] of 58.8 min.
Work on COc1cc(N)c(Cl)cc1C(=O)N[C@H]1CCN(CC2CCN(C(=O)C(C)C)CC2)C[C@H]1OC (racemic) [listing 2 of 2 here] yielded an inhibition [13] of 50%, an inhibition [14] of 50% and an inhibition [15] of 50%. The inhibition [16] was 50%, the inhibition [17] was 50% and the inhibition [18] was 50%. The inhibition [19] was 50%, the inhibition [20] was 50% and the inhibition [21] was 50%. For the same molecule, the inhibition [22] was 50%, the inhibition [23] was 50% and the inhibition [24] was 50%. For the same molecule, the inhibition [25] was 50%, the inhibition [26] was 50% and the inhibition [27] was 50%. For the same molecule, the inhibition [28] was 50%, the inhibition [29] was 50% and the inhibition [30] was 50%. The inhibition [31] was 50%, the inhibition [32] was 50% and the inhibition [33] was 50%.
For COc1cc(N)c(Cl)cc1C(=O)N[C@H]1CCN(CCCn2ccnc2)C[C@H]1OC (relative stereo), the IC50 [2] was 1160 nM and the EC50 [10] was 251 nM.
With CCC(=S)N1CCC(CN2CC[C@H](NC(=O)c3cc(Cl)c(N)cc3OC)[C@H](OC)C2)CC1 (relative stereo) the IC50 [2] was 593 nM and the Activity [3] was 61%.
For COc1cc(N)c(Cl)cc1C(=O)N[C@H]1CCN(CCC(=O)N2CCOCC2)C[C@H]1OC (relative stereo), the IC50 [2] was 954 nM.
In the case of COc1cc(N)c(Cl)cc1C(=O)N[C@H]1CCN(CC2CCN(C(=O)CC(C)C)CC2)C[C@H]1OC (relative stereo), the Activity [3] is reported as 54.3%.
COc1cc(N)c(Cl)cc1C(=O)N[C@H]1CCN(CCC(=O)N2CCCC2)C[C@H]1OC (relative stereo) gave an IC50 [2] of 920 nM.
For CCCOC(=O)N1CCC(CN2CC[C@H](NC(=O)c3cc(Cl)c(N)cc3OC)[C@H](OC)C2)CC1 (relative stereo), the IC50 [2] was 134 nM and the Activity [3] was 57.7%.
Molecule COc1cc(N)c(Cl)cc1C(=O)N[C@H]1CCN(CC2CCN(C(=S)C(C)C)CC2)C[C@H]1OC (relative stereo) has an IC50 [2] of 155 nM and an Activity [3] of 67.3%.
Molecule COc1cc(N)c(Cl)cc1C(=O)N[C@H]1CCN(CCn2cccc2)C[C@H]1OC (relative stereo) has an IC50 [2] of 5760 nM.
In the case of COc1cc(N)c(Cl)cc1C(=O)N[C@H]1CCN(CCCn2cccc2)C[C@H]1OC (relative stereo), the IC50 [2] is reported as 648 nM and the EC50 [10] is reported as 676 nM.
With COc1cc(N)c(Cl)cc1C(=O)N[C@H]1CCN(CCC(=O)N2CCCCC2)C[C@H]1OC (relative stereo) the IC50 [2] was 560 nM and the EC50 [10] was 1050 nM.
COc1cc(N)c(Cl)cc1C(=O)N[C@H]1CCN(CC2CCN(C(=O)NC(C)C)CC2)C[C@H]1OC (relative stereo) gave an IC50 [2] of 73 nM and an Activity [3] of 59.9%.
Work on CCC(=O)N1CCC(CN2CC[C@H](NC(=O)c3cc(Cl)c(N)cc3OC)[C@H](OC)C2)CC1 (relative stereo) yielded an IC50 [2] of 329 nM, an Activity [3] of 57.8% and an EC50 [10] of 380 nM.
Work on CCC(=O)N1CCCC(CN2CC[C@H](NC(=O)c3cc(Cl)c(N)cc3OC)[C@H](OC)C2)C1 (relative stereo) yielded an IC50 [2] of 493 nM and an EC50 [10] of 1550 nM.
COc1cc(N)c(Cl)cc1C(=O)N[C@H]1CCN(CC2CCN(C(C)=O)CC2)C[C@H]1OC (relative stereo) showed an IC50 [2] of 592 nM and an Activity [3] of 39.5%.
Molecule CCCC(=O)N1CCC(CN2CC[C@H](NC(=O)c3cc(Cl)c(N)cc3OC)[C@H](OC)C2)CC1 (relative stereo) has an IC50 [2] of 178 nM and an Activity [3] of 48.6%.
With COc1cc(N)c(Cl)cc1C(=O)N[C@H]1CCN(CCCn2cncn2)C[C@H]1OC (relative stereo) the IC50 [2] was 1270 nM, the EC50 [10] was 708 nM and the IC50 [4] was 7710 nM.
Work on COc1cc(N)c(Cl)cc1C(=O)N[C@H]1CCN(CC2CCN(C(=O)N(C)C)CC2)C[C@H]1OC (relative stereo) yielded an IC50 [2] of 52 nM and an Activity [3] of 46%.
Molecule CCC(=O)N1CCC(CCN2CC[C@H](NC(=O)c3cc(Cl)c(N)cc3OC)[C@H](OC)C2)CC1 (relative stereo) has an IC50 [2] of 805 nM.
Work on COc1cc(N)c(Cl)cc1C(=O)N[C@H]1CCN(CCC(=O)N2CCC(Cc3ccccc3)CC2)C[C@H]1OC (relative stereo) yielded an IC50 [2] of 66 nM and an EC50 [10] of 6030 nM.
Molecule COc1cc(N)c(Cl)cc1C(=O)N[C@H]1CCN(CC2CCN(C(=O)C(C)(C)C)CC2)C[C@H]1OC (relative stereo) has a Tmax [5] of 15 min, an AUC [6] of 263 ng·h/mL and an IC50 [2] of 118 nM. It also gave a Cmax [9] of 345 ng/mL, an Activity [3] of 56.4% and an EC50 [10] of 100 nM. It also gave an Activity [11] of 56.6% and a half-life [12] of 46.2 min.
Work on COC(=O)N1CCC(CN2CC[C@H](NC(=O)c3cc(Cl)c(N)cc3OC)[C@H](OC)C2)CC1 (relative stereo) yielded an IC50 [2] of 190 nM and an Activity [3] of 56.2%.
With COc1cc(N)c(Cl)cc1C(=O)N[C@H]1CCN(CCCOc2ccc(F)cc2)C[C@H]1OC (relative stereo) [REL-CISAPRIDE] the Tmax [5] was 15 min, the AUC [6] was 142 ng·h/mL and the Cmax [9] was 104 ng/mL. It also gave an Activity [3] of 57.1%, an Activity [11] of 57.2% and a half-life [12] of 88.8 min.
